According to ChEMBL document CHEMBL4033712, “Synthesis and biological evaluation of new C-12(α/β)-(N-) sulfamoyl-phenylamino-14-deoxy-andrographolide derivatives as potent anti-cancer agents” (Bioorg Med Chem Lett, 2017):

Legend:
Type in all cases: functional
[1] = tested on: RXF 393; assay: Anticancer activity against human RXF393 cells assessed as cell growth at 10 uM after 48 hrs by sulforhodamine B assay relative to control; settings: RXF 393, 48 h, read-out: Activity
Outline: (§1)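 Single-dose NCI-60 panel screen: compound added at 10 µM and the culture incubated 48 h. The end point was read by protein staining with sulforhodamine B. The value is percent growth of treated cells relative to untreated control cells, reported as a mean graph across the panel.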

[2] = tested on: OVCAR-8; assay: Anticancer activity against human OVCAR8 cells assessed as cell growth at 10 uM after 48 hrs by sulforhodamine B assay relative to control; settings: OVCAR-8, 48 h, read-out: Activity; outline: as §1
[3] = tested on: HL-60(TB); assay: Anticancer activity against human HL-60(TB) cells assessed as cell growth at 10 uM after 48 hrs by sulforhodamine B assay relative to control; settings: HL-60, 48 h, read-out: Activity
Outline: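 NCI-60 human tumour panel single-dose screen: cells exposed to 10 µM compound for 48 h. Growth end point read with sulforhodamine B protein-binding dye. Expressed as percent growth of treated cells versus untreated control cells.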

[4] = tested on: TK-10; assay: Anticancer activity against human TK10 cells assessed as cell growth at 10 uM after 48 hrs by sulforhodamine B assay relative to control; settings: TK-10, 48 h, read-out: Activity
Outline: (§2)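 NCI-60 single-dose screen: compound added at 10 µM, cultures incubated 48 h. End point by sulforhodamine B protein-binding dye. Value reported as percent growth of treated cells relative to untreated control cells.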

[5] = tested on: NCI-H522; assay: Anticancer activity against human NCI-H522 cells assessed as cell growth at 10 uM after 48 hrs by sulforhodamine B assay relative to control; settings: NCI-H522, 48 h, read-out: Activity; outline: as §1
[6] = tested on: DU-145; assay: Anticancer activity against human DU145 cells assessed as cell growth at 10 uM after 48 hrs by sulforhodamine B assay relative to control; settings: DU-145, 48 h, read-out: Activity; outline: as §1
[7] = tested on: ACHN; assay: Anticancer activity against human ACHN cells assessed as cell growth at 10 uM after 48 hrs by sulforhodamine B assay relative to control; settings: read-out: Activity; outline: as §1
[8] = tested on: M14; assay: Anticancer activity against human M14 cells assessed as cell growth at 10 uM after 48 hrs by sulforhodamine B assay relative to control; settings: M14, 48 h, read-out: Activity; outline: as §1
[9] = tested on: NCI-H460; assay: Anticancer activity against human NCI-H460 cells assessed as cell growth at 10 uM after 48 hrs by sulforhodamine B assay relative to control; settings: NCI-H460, 48 h, read-out: Activity; outline: as §1
[10] = tested on: UACC-257; assay: Anticancer activity against human UACC257 cells assessed as cell growth at 10 uM after 48 hrs by sulforhodamine B assay relative to control; settings: UACC-257, 48 h, read-out: Activity; outline: as §2
[11] = tested on: COLO 205; assay: Anticancer activity against human COLO205 cells assessed as cell growth at 10 uM after 48 hrs by sulforhodamine B assay relative to control; settings: COLO 205, 48 h, read-out: Activity; outline: as §1
[12] = tested on: NCI/ADR-RES; assay: Anticancer activity against human NCI/ADR-RES cells assessed as cell growth at 10 uM after 48 hrs by sulforhodamine B assay relative to control; settings: read-out: Activity; outline: as §1
[13] = tested on: UACC-62; assay: Anticancer activity against human UACC62 cells assessed as cell growth at 10 uM after 48 hrs by sulforhodamine B assay relative to control; settings: UACC-62, 48 h, read-out: Activity; outline: as §2
[14] = tested on: NCI-H226; assay: Anticancer activity against human NCI-H226 cells assessed as cell growth at 10 uM after 48 hrs by sulforhodamine B assay relative to control; settings: NCI-H226, 48 h, read-out: Activity; outline: as §1
[15] = tested on: RPMI-8226; assay: Anticancer activity against human RPMI8226 cells assessed as cell growth at 10 uM after 48 hrs by sulforhodamine B assay relative to control; settings: RPMI-8226, 48 h, read-out: Activity; outline: as §1
[16] = tested on: IGROV-1; assay: Anticancer activity against human IGROV1 cells assessed as cell growth at 10 uM after 48 hrs by sulforhodamine B assay relative to control; settings: IGROV-1, 48 h, read-out: Activity; outline: as §1
[17] = tested on: SK-MEL-5; assay: Anticancer activity against human SK-MEL-5 cells assessed as cell growth at 10 uM after 48 hrs by sulforhodamine B assay relative to control; settings: SK-MEL-5, 48 h, read-out: Activity; outline: as §1
[18] = tested on: OVCAR-3; assay: Anticancer activity against human OVCAR3 cells assessed as cell growth at 10 uM after 48 hrs by sulforhodamine B assay relative to control; settings: OVCAR-3, 48 h, read-out: Activity; outline: as §1
[19] = tested on: Malme-3M; assay: Anticancer activity against human MALME-3M cells assessed as cell growth at 10 uM after 48 hrs by sulforhodamine B assay relative to control; settings: read-out: Activity; outline: as §1
[20] = tested on: T47D; assay: Anticancer activity against human T47D cells assessed as cell growth at 10 uM after 48 hrs by sulforhodamine B assay relative to control; settings: read-out: Activity; outline: as §2
[21] = tested on: HOP-62; assay: Anticancer activity against human HOP62 cells assessed as cell growth at 10 uM after 48 hrs by sulforhodamine B assay relative to control; settings: HOP-62, 48 h, read-out: Activity; outline: as §1
[22] = tested on: MDA-MB-435; assay: Anticancer activity against human MDA-MB-435 cells assessed as cell growth at 10 uM after 48 hrs by sulforhodamine B assay relative to control; settings: MDA-MB-435, 48 h, read-out: Activity; outline: as §1
[23] = tested on: HCT-116; assay: Anticancer activity against human HCT116 cells assessed as cell growth at 10 uM after 48 hrs by sulforhodamine B assay relative to control; settings: HCT-116, 48 h, read-out: Activity; outline: as §1
[24] = tested on: HT-29; assay: Anticancer activity against human HT-29 cells assessed as cell growth at 10 uM after 48 hrs by sulforhodamine B assay relative to control; settings: HT-29, 48 h, read-out: Activity; outline: as §1
[25] = tested on: A498; assay: Anticancer activity against human A498 cells assessed as cell growth at 10 uM after 48 hrs by sulforhodamine B assay relative to control; settings: A498, 48 h, read-out: Activity; outline: as §1
[26] = tested on: NCI/ADR-RES; assay: Growth inhibition of human NCI/ADR-RES cells incubated for 48 hrs by sulforhodamine B assay
Outline: (§3)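 NCI-60 five-dose screen at 0.01, 0.1, 1, 10 and 100 µM, 48 h incubation, sulforhodamine B end point. GI50 (50% decrease in net growth), TGI (total growth inhibition) and LC50 (net 50% loss of initial cells) taken from log concentration versus % growth inhibition curves.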

[27] = tested on: HCC 2998; assay: Growth inhibition of human HCC2998 cells incubated for 48 hrs by sulforhodamine B assay; settings: HCC 2998, 48 h; for CC50: read-out: LC50 (the source's name); outline: as §3
[28] = tested on: MDA-MB-468; assay: Growth inhibition of human MDA-MB-468 cells incubated for 48 hrs by sulforhodamine B assay; settings: MDA-MB-468, 48 h; for CC50: read-out: LC50 (the source's name); outline: as §3
[29] = tested on: PC-3; assay: Growth inhibition of human PC3 cells incubated for 48 hrs by sulforhodamine B assay; settings: PC-3, 48 h; for CC50: read-out: LC50 (the source's name); outline: as §3

C=C1CC[C@@H]2[C@](C)(COC(C)=O)[C@H](OC(C)=O)CC[C@@]2(C)[C@H]1CC(Nc1ccc(S(=O)(=O)Nc2nc(C)cc(C)n2)cc1)C1=CCOC1=O (some centres undefined)
growth at 10 µM [1]: 85.1%
growth at 10 µM [2]: 62%
growth at 10 µM [3]: 21.7%
growth at 10 µM [4]: 111%
growth at 10 µM [5]: 22%
growth at 10 µM [6]: 82.3%
growth at 10 µM [7]: 71.6%
growth at 10 µM [8]: 63.8%
growth at 10 µM [9]: 90.3%
growth at 10 µM [10]: 67.9%
growth at 10 µM [11]: 77%
growth at 10 µM [12]: 66.7%
growth at 10 µM [13]: 32.9%
growth at 10 µM [14]: 86.7%
growth at 10 µM [15]: 2.24%
growth at 10 µM [16]: 81.5%
growth at 10 µM [17]: 74.2%
growth at 10 µM [18]: 44.8%
growth at 10 µM [19]: 96.3%
growth at 10 µM [20]: 68.8%
growth at 10 µM [21]: 103%
growth at 10 µM [22]: 67%
growth at 10 µM [23]: 39.2%
growth at 10 µM [24]: 46.2%
growth at 10 µM [25]: 85.3%

C=C1CC[C@@H]2[C@](C)(COC(C)=O)[C@H](OC(C)=O)CC[C@@]2(C)[C@H]1CC(Nc1ccc(S(=O)(=O)Nc2cc(C)on2)cc1)C1=CCOC1=O (some centres undefined)
growth at 10 µM [1]: 29.8%
GI50 [26]: 2.41 µM
LC50 (concentration giving net 50% loss of initial cells) [26]: > 100 µM
TGI [26]: 12 µM
growth at 10 µM [2]: 16.1%
growth at 10 µM [3]: -2.05%
growth at 10 µM [4]: 58.4%
growth at 10 µM [5]: -20.2%
growth at 10 µM [6]: 71.1%
growth at 10 µM [7]: 19.5%
GI50 [27]: 2.14 µM
TGI [27]: 4.05 µM
CC50 [27]: 7.64 µM
growth at 10 µM [8]: 29.9%
growth at 10 µM [9]: 79.5%
growth at 10 µM [10]: 69%
growth at 10 µM [11]: 29%
growth at 10 µM [12]: 31.6%
growth at 10 µM [13]: 19.8%
GI50 [28]: 1.49 µM
TGI [28]: 3.29 µM
CC50 [28]: 7.27 µM
growth at 10 µM [14]: 79.5%
growth at 10 µM [15]: -15.2%
growth at 10 µM [16]: 62.6%
growth at 10 µM [17]: 44.1%
growth at 10 µM [18]: 7.95%
growth at 10 µM [19]: 56.6%
growth at 10 µM [20]: 63.6%
GI50 [29]: 1.98 µM
TGI [29]: 4.31 µM
CC50 [29]: 9.4 µM
growth at 10 µM [21]: 60.2%
growth at 10 µM [22]: 35%
growth at 10 µM [23]: -1.13%
growth at 10 µM [24]: -11%
growth at 10 µM [25]: 98.6%

C=C1CC[C@@H]2[C@](C)(COC(C)=O)[C@H](OC(C)=O)CC[C@@]2(C)[C@H]1CC(Nc1ccc(S(=O)(=O)Nc2ccc(Cl)nn2)cc1)C1=CCOC1=O (some centres undefined)
growth at 10 µM [1]: -13.4%
GI50 [26]: 1.87 µM
LC50 (concentration giving net 50% loss of initial cells) [26]: > 100 µM
TGI [26]: 6.2 µM
growth at 10 µM [2]: 16.9%
growth at 10 µM [3]: -17.5%
growth at 10 µM [4]: 69.8%
growth at 10 µM [5]: -34.5%
growth at 10 µM [6]: 40.2%
growth at 10 µM [7]: 16.1%
GI50 [27]: 1.84 µM
TGI [27]: 3.86 µM
CC50 [27]: 8.08 µM
growth at 10 µM [8]: 10.7%
growth at 10 µM [9]: 14.5%
growth at 10 µM [10]: 44%
growth at 10 µM [11]: 18%
growth at 10 µM [12]: 16.7%
growth at 10 µM [13]: -50%
GI50 [28]: 1.32 µM
TGI [28]: 3.37 µM
CC50 [28]: 8.62 µM
growth at 10 µM [14]: -10%
growth at 10 µM [15]: -19.2%
growth at 10 µM [16]: 43.3%
growth at 10 µM [17]: 35.8%
growth at 10 µM [18]: -56.1%
growth at 10 µM [19]: 55.3%
growth at 10 µM [20]: 34.1%
GI50 [29]: 2.24 µM
TGI [29]: 5.25 µM
CC50 [29]: 15.8 µM
growth at 10 µM [21]: 47.9%
growth at 10 µM [22]: 8.13%
growth at 10 µM [23]: -34.1%
growth at 10 µM [24]: -18.3%
growth at 10 µM [25]: 89%
